# Experimental data from ChEMBL document CHEMBL1155233, “Structure mechanism insights and the role of nitric oxide donation guide the development of oxadiazole-2-oxides as therapeutic agents against schistosomiasis” (J Med Chem, 2009).
# Activity calls are given as the source filed them. No cut-off for these calls is given here.
# What was measured:
# Schistosoma mansoni [1] = assay: Antischistosomal activity against Schistosoma mansoni assessed as parasite killing after 2 hrs; type: functional, organism-based
# Outline: (§1)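 Cultured ex vivo worms were exposed to 10 μM compound. Worm effects were scored by visual examination at time points over a 72 h time-course.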
# Schistosoma mansoni [2] = assay: Antischistosomal activity against Schistosoma mansoni assessed as induction of parasite curling after 4 hrs; type: functional, organism-based; outline: as §1
# [3] = Induction of nitric oxide release at 10 uM in presence of Schistosoma mansoni recombinant TGR; type: functional
# [4] = Induction of nitric oxide release at 10 uM in presence of Schistosoma mansoni recombinant TGR and NADPH; type: functional
# [5] = Reactivity with cysteine at 0.1 mM in 0.1M phosphate buffer assessed as amount of compound unreacted by HPLC
# Schistosoma mansoni [6] = assay: Antischistosomal activity against Schistosoma mansoni assessed as parasite killing after 4 hrs; type: functional; outline: as §1
# Schistosoma mansoni [7] = assay: Antischistosomal activity against Schistosoma mansoni assessed as induction of parasite mortality after 8 hrs; type: functional; design: concentration or dose not given beside the values; outline: as §1
# Schistosoma mansoni [8] = assay: Antischistosomal activity against Schistosoma mansoni assessed as induction of parasite mortality after 24 hrs; type: functional; design: concentration or dose not given beside the values; outline: as §1
# Schistosoma mansoni [9] = assay: Antischistosomal activity against Schistosoma mansoni assessed as induction of parasite mortality after 48 hrs; type: functional; design: concentration or dose not given beside the values; outline: as §1
# Schistosoma mansoni [10] = assay: Antischistosomal activity against Schistosoma mansoni assessed as induction of parasite mortality after 72 hrs; type: functional; design: concentration or dose not given beside the values; outline: as §1
# Schistosoma mansoni [11] = assay: Antischistosomal activity against Schistosoma mansoni assessed as induction of parasite sluggish movement after 16 hrs; type: functional, organism-based; outline: as §1
# [12] = Induction of nitric oxide release at 10 uM in presence of cysteine; type: physicochemical
# [13] = target: T1, Glutathione reductase, mitochondrial (Homo sapiens, UniProt P00390); assay: Inhibition of human recombinant GR after 15 mins in presence of NADPH
# T1 sequence (P00390 whole entry): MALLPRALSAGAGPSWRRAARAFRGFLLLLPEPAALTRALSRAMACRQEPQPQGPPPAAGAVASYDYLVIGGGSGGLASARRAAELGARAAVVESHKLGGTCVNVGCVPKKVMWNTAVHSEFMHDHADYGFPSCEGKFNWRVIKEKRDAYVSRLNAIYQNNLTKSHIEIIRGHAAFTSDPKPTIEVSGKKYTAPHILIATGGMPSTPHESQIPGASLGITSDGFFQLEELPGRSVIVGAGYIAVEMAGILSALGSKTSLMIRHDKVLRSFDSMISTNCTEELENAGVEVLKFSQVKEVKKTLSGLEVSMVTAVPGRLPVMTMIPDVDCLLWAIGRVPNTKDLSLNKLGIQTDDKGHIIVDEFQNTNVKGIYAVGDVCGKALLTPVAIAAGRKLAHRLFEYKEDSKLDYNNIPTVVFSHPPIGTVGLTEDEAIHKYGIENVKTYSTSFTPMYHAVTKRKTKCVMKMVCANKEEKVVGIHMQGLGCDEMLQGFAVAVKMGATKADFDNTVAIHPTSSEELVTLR
# [14] = target: T2, Thioredoxin reductase 1, cytoplasmic (Rattus norvegicus, UniProt O89049); assay: Inhibition of rat recombinant TrxR1 after 10 mins
# T2 sequence (O89049 whole entry): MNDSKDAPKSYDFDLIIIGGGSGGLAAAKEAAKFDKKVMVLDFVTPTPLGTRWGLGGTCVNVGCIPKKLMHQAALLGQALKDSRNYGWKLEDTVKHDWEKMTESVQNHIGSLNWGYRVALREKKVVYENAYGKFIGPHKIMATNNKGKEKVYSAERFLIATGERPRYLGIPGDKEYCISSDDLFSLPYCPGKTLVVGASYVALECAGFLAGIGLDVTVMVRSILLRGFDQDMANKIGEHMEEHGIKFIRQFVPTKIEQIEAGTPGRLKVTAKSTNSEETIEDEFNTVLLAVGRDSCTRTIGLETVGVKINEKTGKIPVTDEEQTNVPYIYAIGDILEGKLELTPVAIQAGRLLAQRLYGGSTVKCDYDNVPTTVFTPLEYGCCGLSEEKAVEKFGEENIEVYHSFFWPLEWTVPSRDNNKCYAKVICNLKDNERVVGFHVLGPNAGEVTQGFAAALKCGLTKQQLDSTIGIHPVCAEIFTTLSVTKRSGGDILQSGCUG
# [15] = target: T3, Thioredoxin glutathione reductase (Schistosoma mansoni, UniProt Q962Y6); assay: Inhibition of Schistosoma mansoni TGR
# T3 sequence (Q962Y6 whole entry): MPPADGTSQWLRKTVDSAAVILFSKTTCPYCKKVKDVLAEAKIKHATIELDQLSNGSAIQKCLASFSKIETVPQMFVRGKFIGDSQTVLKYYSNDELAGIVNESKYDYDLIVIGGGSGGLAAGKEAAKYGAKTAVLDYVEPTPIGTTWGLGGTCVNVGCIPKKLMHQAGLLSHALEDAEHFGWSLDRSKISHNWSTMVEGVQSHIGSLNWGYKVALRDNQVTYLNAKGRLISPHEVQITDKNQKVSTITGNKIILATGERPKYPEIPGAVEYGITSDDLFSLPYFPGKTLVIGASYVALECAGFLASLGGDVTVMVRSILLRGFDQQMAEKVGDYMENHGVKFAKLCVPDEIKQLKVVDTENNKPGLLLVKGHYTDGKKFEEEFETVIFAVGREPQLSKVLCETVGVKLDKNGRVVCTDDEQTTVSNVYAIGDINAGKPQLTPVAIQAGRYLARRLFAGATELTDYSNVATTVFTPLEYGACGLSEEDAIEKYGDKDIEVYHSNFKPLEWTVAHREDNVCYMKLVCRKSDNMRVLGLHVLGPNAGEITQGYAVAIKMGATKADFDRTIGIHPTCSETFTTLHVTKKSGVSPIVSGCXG
# Schistosoma mansoni [16] = assay: Antischistosomal activity against Schistosoma mansoni assessed as induction of parasite mortality after 16 hrs; type: functional; design: concentration or dose not given beside the values; outline: as §1
# [17] = Solubility by quantitative nitrogen detection based method
# Caco-2 [18] = assay: Apparent permeability from basolateral to apical side of human Caco-2 cells
# [19] = Metabolic stability in human liver microsomes assessed as compound remaining over 60 mins in presence of NADPH; type: ADME, Microsome; settings: read-out: Stability
# [20] = Metabolic stability in human liver microsomes assessed as compound remaining over 60 mins in absence of NADPH; type: ADME, Microsome; settings: read-out: Stability
# hERG (KCNH2) = hERG (KCNH2) (Homo sapiens, UniProt Q12809); assay: Inhibition of human ERG expressed in HEK293 cells at 10 uM by fast patch clamp method; settings: HEK293 cells expressing human ERG
# Schistosoma mansoni [21] = assay: Antischistosomal activity against Schistosoma mansoni assessed as induction of parasite sluggish movement after 8 hrs; type: functional, organism-based; outline: as §1
# [22] = Distribution coefficient, log D of the compound; settings: octanol/water
# Caco-2 [23] = assay: Apparent permeability from apical to basolateral side of human Caco-2 cells
# Schistosoma mansoni [24] = assay: Antischistosomal activity against Schistosoma mansoni assessed as induction of parasite sluggish movement after 4 hrs; type: functional, organism-based; outline: as §1
# Chain of hERG (KCNH2) (Q12809 whole entry): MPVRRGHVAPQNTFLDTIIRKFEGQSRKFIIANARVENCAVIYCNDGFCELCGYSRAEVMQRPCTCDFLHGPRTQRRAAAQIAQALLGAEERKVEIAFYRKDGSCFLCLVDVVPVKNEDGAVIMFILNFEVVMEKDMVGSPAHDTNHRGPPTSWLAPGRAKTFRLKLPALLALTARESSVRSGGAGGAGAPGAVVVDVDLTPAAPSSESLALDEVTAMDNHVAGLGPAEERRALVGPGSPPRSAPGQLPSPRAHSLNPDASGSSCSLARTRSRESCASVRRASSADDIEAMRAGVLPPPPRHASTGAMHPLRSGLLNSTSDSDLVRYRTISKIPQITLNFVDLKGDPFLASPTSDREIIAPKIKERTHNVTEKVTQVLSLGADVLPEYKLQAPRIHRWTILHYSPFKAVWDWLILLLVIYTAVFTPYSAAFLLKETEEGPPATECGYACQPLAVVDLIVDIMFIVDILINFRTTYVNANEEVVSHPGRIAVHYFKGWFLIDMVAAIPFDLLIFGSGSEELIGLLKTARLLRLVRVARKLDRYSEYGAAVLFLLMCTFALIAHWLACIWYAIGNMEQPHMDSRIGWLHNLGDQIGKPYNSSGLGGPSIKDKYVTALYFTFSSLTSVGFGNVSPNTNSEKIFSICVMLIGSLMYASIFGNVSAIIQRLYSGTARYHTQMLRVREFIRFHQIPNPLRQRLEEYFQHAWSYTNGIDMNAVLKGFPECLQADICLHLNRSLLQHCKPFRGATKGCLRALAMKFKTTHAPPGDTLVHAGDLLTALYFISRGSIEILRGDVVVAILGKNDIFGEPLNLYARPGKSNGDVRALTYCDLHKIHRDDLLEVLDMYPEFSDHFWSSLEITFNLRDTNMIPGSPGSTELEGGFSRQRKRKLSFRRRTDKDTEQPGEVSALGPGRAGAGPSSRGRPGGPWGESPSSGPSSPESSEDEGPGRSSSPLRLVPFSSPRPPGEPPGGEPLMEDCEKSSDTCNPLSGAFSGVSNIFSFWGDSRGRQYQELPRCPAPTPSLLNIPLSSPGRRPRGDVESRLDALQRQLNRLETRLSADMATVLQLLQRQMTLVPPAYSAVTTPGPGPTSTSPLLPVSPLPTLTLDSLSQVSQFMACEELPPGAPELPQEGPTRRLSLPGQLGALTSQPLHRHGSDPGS
Compound,Activity (Schistosoma mansoni [1]),Activity [3],Activity [4],Activity [5],Activity (Schistosoma mansoni [6]),Activity (Schistosoma mansoni [7]),Activity (Schistosoma mansoni [8]),Activity (Schistosoma mansoni [9]),Activity (Schistosoma mansoni [10]),Activity (Schistosoma mansoni [11]),Activity [12],IC50 [13],IC50 [14],Activity (Schistosoma mansoni [16]),also measured
N#Cc1c(-c2ccccc2)no[n+]1[O-] [FUROXAN],inactive,1.5%,15%,Active,,,,,,,,,,,Activity (Schistosoma mansoni [2]): Active
N#Cc1c(-c2ccc(Cl)cc2)no[n+]1[O-],inactive,2%,16%,,inactive,inactive,42%,60%,100%,Active,61%,> 50 µM,> 400 µM,,
N#Cc1c(-c2cccs2)no[n+]1[O-],inactive,1%,2%,,inactive,,25%,100%,100%,,20%,,,25%,IC50 [15]: 3.5 µM; solubility [17]: 240 µM; Papp (Caco-2 [18]): 90 nm/s; remaining at 1 h [19]: 1%; remaining at 1 h [20]: 64%; inhibition at 10 µM (hERG (KCNH2)): 3.4%
N#Cc1c(-c2csc(-c3no[n+]([O-])c3C#N)c2)no[n+]1[O-],inactive,,,,,,,,,,,,,,remaining at 1 h [20]: 52%
N#Cc1c(-c2ccc(O)cc2)no[n+]1[O-],inactive,,,,inactive,,40%,60%,100%,,,> 50 µM,> 400 µM,15%,Activity (Schistosoma mansoni [21]): Active
O=C(c1cccs1)c1no[n+]([O-])c1C(=O)c1cccs1,inactive,,,Active,inactive,inactive,inactive,inactive,inactive,,,,,inactive,IC50 [15]: 0.04 µM
N#Cc1c(-c2cccc([N+](=O)[O-])c2)no[n+]1[O-],inactive,2%,16%,,inactive,inactive,10%,15%,21%,Active,72%,> 50 µM,150 µM,,
N#Cc1c(-c2ccc(-c3ccccc3)cc2)no[n+]1[O-],inactive,,,,inactive,,Active,40%,45%,Active,,,,,Activity (Schistosoma mansoni [21]): Active
COc1cc(-c2no[n+]([O-])c2C#N)cc(OC)c1OC,inactive,< 1%,8%,,inactive,7%,40%,70%,75%,Active,20%,> 50 µM,150 µM,,
N#Cc1c(-c2cccc(-c3no[n+]([O-])c3C#N)c2)no[n+]1[O-],inactive,,,,,45%,100%,100%,,,,> 50 µM,150 µM,60%,Activity (Schistosoma mansoni [2]): Active; solubility [17]: 5 µM; inhibition at 10 µM (hERG (KCNH2)): 7.8%
N#Cc1c(-c2cc(F)cc(-c3no[n+]([O-])c3C#N)c2)no[n+]1[O-],inactive,,,Active,inactive,,78%,100%,,,,,,55%,solubility [17]: 89.1 µM; logD [22]: 2.91; Papp (Caco-2 [23]): 79 nm/s; Papp (Caco-2 [18]): 27 nm/s; remaining at 1 h [19]: 20%; remaining at 1 h [20]: 51%; inhibition at 10 µM (hERG (KCNH2)): 29.4%
N#Cc1c(C(=O)c2cccs2)no[n+]1[O-],inactive,,,Active,inactive,inactive,inactive,inactive,inactive,,,,,inactive,IC50 [15]: 0.063 µM
N#Cc1c(-c2cccc(Cl)c2)no[n+]1[O-],inactive,1%,12%,,,15%,64%,80%,100%,,50%,35.7 µM,< 12.5 µM,20%,Activity (Schistosoma mansoni [24]): Active
